Published values pooled from the literature.
Compare with care: the assays were run in different laboratories.
Target: Citron Rho-interacting kinase (CIT, Homo sapiens, UniProt O14578)

The remaining binding of `CN1CCN(C(=O)c2ccc(NC(=O)Nc3ccc(N(C)c4ccnc(Nc5ccc(CS(C)(=O)=O)cc5)n4)cc3)cc2)CC1` is reported as 79% (binding, competition with immobilised ligand; 1 µM).
For `CC(C)S(=O)(=O)c1ccc2nccc(Nc3ccc4sc(C5CCCC5)nc4c3)c2c1`, the activity vs control was 113% (enzyme activity, inhibitor; 1 µM).
`CC#CC(=O)N1CCC[C@H]1c1nc(-c2ccc(C(=O)Nc3ccccn3)cc2)c2c(N)nccn12` has an inhibition of 1% (enzyme activity, inhibitor; 1 µM).
`COc1ccc2oc(-c3ccc4nc(N)oc4c3)c/c(=N\c3ccccc3NC(=O)CCN)c2c1` has a remaining binding of 92% (binding; 1 µM).
`C1=C/COCc2cc(ccc2OCCN2CCCC2)Nc2nccc(n2)-c2cccc(c2)COC/1` has a remaining signal of 72% (cell-free assay; 0.1 µM).
For `CO[C@@H]1[C@H](N(C)C(=O)c2ccccc2)C[C@H]2O[C@]1(C)n1c3ccccc3c3c4c(c5c6ccccc6n2c5c31)C(=O)NC4`, the inhibition was 0% (enzyme activity, inhibitor; 1 µM).
`CCCCC(=O)Nc1ccc(-c2ccc3ncn(CCC)c(=O)c3c2)cn1` has a remaining binding of 83% (binding, competition with immobilised ligand; 0.5 µM).
For `Cc1ccc(NC(=O)c2ccnc(C(F)(F)F)c2)cc1-c1cc(OCCO)nc(N2CCOCC2)c1`, the remaining binding was 96% (binding, competition with immobilised ligand; 1 µM).
